Source: article PMC4364164 (International Journal of Nanomedicine, 2015)

What was measured:
[1] = test system: cells; settings: NBD alone; cited from earlier work
[2] = test system: SH-SY5Y cells; test: Cellular uptake by fluorescence microscopy, SH-SY5Y; type: cell-based, human; settings: 1 or 5 μM (Figure 2: 5 μM), 2 hours, NBD fluorescence, fixed cells
Procedure, shortened: (§1)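 NBD-labelled peptide (N-terminal) in PBS. Cells grown in DMEM with 10% FBS, 2 mM L-glutamine, penicillin and streptomycin at 37°C in 5% CO2. Seeded at 60,000/well on four-well chamber slides, then exposed to 1 or 5 μM for 2 h. Fixed in ice-cold methanol for 10 min and mounted in glycerol/PBS 1:1. Imaged on NBD (λem 515 nm) and DAPI (λex 350/λem 461 nm) channels.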

[3] = test system: U-87 MG cells; test: MTT assay for cell viability, U-87 MG; type: cell-based, human; settings: for cell death induced: positive control, data not shown
Procedure, shortened: (§2)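 Seeded in 96-well plates: SH-SY5Y at 8,000/well, U-87 MG at 5,000/well. Exposed 20 h to test compound 0.5–15 μM or equal-volume PBS vehicle; H2O2 400 or 800 μM as positive control. MTT 0.5 mg/mL for 3 h at 37°C. Formazan dissolved in isopropanol with 0.1 M HCl; optical density at 590 nm. Mean ± SE of five separate incubations.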

[4] = test system: brain homogenates; test: Cytochrome oxidase activity; type: in vivo; settings: rat brain homogenate; intravenous 40 μg/100 g, 3.5 hours; three rats
Procedure, shortened: (§3)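 Male Wistar rats (250–300 g), three per group, given a single iv dose of NBD-peptide 40 μg/100 g or PBS vehicle. Zoletil anaesthesia, decapitation at 3.5 h. Tissue homogenised 1:5 w/v in mannitol/sucrose/Tris/EDTA/EGTA/1% BSA medium, pH 7.4. Diluted 1:2 with Lubrol, 30 min on ice. Cytochrome oxidase assayed polarographically (Clark electrode, 37°C), with 1 mM KCN control. Mean ± SE of three rats; triplicate runs.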

[5] = test system: liver homogenates; test: Cytochrome oxidase activity; type: in vivo; settings: rat liver homogenate; intravenous 40 μg/100 g, 3.5 hours; three rats
Procedure, shortened: as §3

[6] = test system: U-87 MG cells; test: Maximal oxidative capacity; type: cell-based, human; settings: regardless of the concentration used, 20 hours, five separate incubations (Figure 1D)
[7] = test system: blood–brain barrier; test: Immunofluorescence analysis of brain sections; type: in vivo; settings: rat, intravenous 40 μg/100 g, 3.5 hours
Procedure, shortened: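 Same rats dosed iv at 40 μg/100 g, sampled at 3.5 h. Brains Bouin-fixed and paraffin-embedded; sections dewaxed, citrate (pH 6.0) microwave unmasking at 96°C. Stained with anti-BBB SMI-71, anti-GFAP or anti-tubulin III and 594-nm secondaries; imaged at 488/515 and 594/618 nm. Deconvolved, nMDP colocalisation. Outside/inside-vessel fluorescence per ROI area over ten sections, n=3 per group; two-tailed unpaired t-test.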

[8] = test system: U-87 MG cells; test: Spectrofluorimetric analysis of internalized peptide, U-87 MG; type: cell-based, human; settings: concentration not given
[9] = test system: SH-SY5Y cells; test: Maximal oxidative capacity; type: cell-based, human; settings: 0–15 μM, 20 hours, Clark-type oxygen electrode 37°C, five separate incubations (Figure 1C)
[10] = test system: brain homogenates; test: Mitochondrial respiration rate in brain homogenate after in vivo administration; settings: rat brain homogenate; intravenous 40 μg/100 g, 3.5 hours; three rats
Procedure, shortened: (§4)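 Same iv dosing (40 μg/100 g, PBS vehicle, three rats, sampled at 3.5 h). Homogenate (300 μg protein) in 1 mL buffer: 80 mM KCl, 50 mM HEPES, 1 mM EGTA, 5 mM KH2PO4, 2 mM MgCl2, 1% BSA, pH 7.4. Added 4 μM rotenone and 5 mM succinate; basal without ADP, stimulated with 200 μM ADP; respiratory control ratio derived. Clark electrode at 37°C; 1 mM KCN added. Triplicate runs.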

[11] = test system: brain; test: Fluorescence histological analysis ex vivo, brain; type: in vivo; settings: rat, single intravenous administration of gH625-NBD 40 μg/100 g body weight, 3.5 hours
Procedure, shortened: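 Male Wistar rats (250–300 g; n=3 per group) got one iv dose of NBD-labelled test peptide, 40 μg/100 g, or PBS vehicle. After 3.5 h: ip Zoletil anaesthesia, then decapitation. Sagittal 10 μm sections: Bouin's fixation 24 h, paraffin, 0.1% Sudan Black B in 70% ethanol 20 min, hemallum. Co-stained for SMI-71 endothelial marker, GFAP or tubulin III (citrate pH 6.0 unmasking), colocalization by nMDP. Outside/inside-vessel fluorescence ratio from ≥10 slices.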

[12] = test system: U-87 MG cells; test: Cellular uptake by fluorescence microscopy, U-87 MG; type: cell-based, human; settings: 1 or 5 μM (Figure 2: 5 μM), 2 hours, NBD fluorescence, fixed cells
Procedure, shortened: as §1

[13] = test system: liver homogenates; test: Mitochondrial respiration rate in liver homogenate after in vivo administration; settings: rat liver homogenate; intravenous 40 μg/100 g, 3.5 hours; three rats
Procedure, shortened: as §4

[14] = test system: SH-SY5Y cells; test: MTT assay for cell viability, SH-SY5Y; type: cell-based, human; settings: for cell death induced: positive control, data not shown
Procedure, shortened: as §2

[15] = test system: liver; test: Fluorescence histological analysis ex vivo, liver; type: in vivo; settings: rat, single intravenous administration of gH625-NBD 40 μg/100 g body weight, 3.5 hours
Procedure, shortened: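 Male Wistar rats (250–300 g; n=3 per group) got one iv dose of NBD-labelled test peptide, 40 μg/100 g, or PBS vehicle. After 3.5 h: ip Zoletil anaesthesia, then decapitation. Liver dissected. Half was fixed in Bouin's fluid 24 h and paraffin-embedded. 7 μm sections treated with 0.1% Sudan Black B in 70% ethanol 20 min against autofluorescence, then hemallum-stained and imaged for green fluorescence.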

Compound: 7-nitrobenz-2-oxa-1,3-diazole-4-yl [NBD]
- penetration into the cells [1]: almost unable to penetrate

Compound: H-HGLASTLTRWAHYNALIRAFGGG-NH2 [gH625]
- cellular uptake by fluorescence microscopy [2]: significant uptake
- effect on cell viability (MTT) ([3]; 0.5–15 μM, 20 hours, mean ± standard error of five separate incubations (Figure 1B)): no significant effect
- effect on maximal oxidative capacity (cytochrome oxidase activity) [4]: not affected
- effect on maximal oxidative capacity (cytochrome oxidase activity) [5]: not affected
- effect on maximal oxidative capacity (cytochrome oxidase activity) [6]: ineffective
- colocalization with astrocytes surrounding the BBB (anti-GFAP, nMDP) [7]: little or no colocalization
- colocalization with the endothelial BBB (anti-BBB SMI-71, nMDP) [7]: More colocalization
- administered peptide taken up [8]: more than 90%
- effect on maximal oxidative capacity (cytochrome oxidase activity) [9]: did not significantly affect
- effect on respiratory control ratio [10]: no changes
- distribution in brain (fluorescence histology) [11]: reaches the BBB and accumulates in the extensions of nerve cells
- cellular uptake by fluorescence microscopy [12]: significant uptake
- effect on mitochondrial respiration rate [13]: does not influence
- effect on cell viability (MTT) ([14]; 0.5–15 μM, 20 hours, mean ± standard error of five separate incubations (Figure 1A)): no significant effect
- distribution in liver (fluorescence histology) [15]: partly taken up by Kupffer cells

Compound: OO [H2O2]
- cell death induced ([3]; 400 μM): 22%
- cell death induced ([3]; 800 μM): 52%
- cell death induced ([14]; 400 μM): 30%
- cell death induced ([14]; 800 μM): 45%
